PRMT1 inh – inhibitors of human PRMT1 | recombinant PRMT1, activity-based probe fluorescence polarization | AID 652257 | 370,000 compounds, 1.3% hits | inhibition, % at 2.79 µM | Q99873;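 active = inhibition above about 21% made by adding two undisclosed values, limit read from the data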
TCR-CD3 inh – inhibitors of human TCR-CD3 interaction; TAMRA-labeled TCR probe fluorescence, biochemical; 360,000 compounds, 0.37% hits; AID 651800; inhibition, % at 9.4 µM; in the data active = inhibition above about 19%;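 also: recombinant mutant TCR 2C K166C tagged with TAMRA read by polarization; 0% = receptor in buffer alone and 100% = receptor with positive control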
rCAG binder – molecules binding r(CAG) RNA repeats; inhibition, % at 3 µM; 370,000 compounds, 1.3% hits; r(CAG) RNA repeat, TO-PRO-1 dye displacement fluorescence; AID 651821;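 active = inhibition above the plate cutoff, the mean of all test compounds on that plate plus 3 SD, cut at about 35% in these data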;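 also: 0% = DMSO alone and 100% = 100 µM mitoxantrone as full dye displacement; higher means more dye released from RNA so lower well fluorescence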
ABHD4 inh – inhibits mouse alpha/beta hydrolase domain 4; purified mABHD4, FP-Rh probe fluorescence polarization; inhibition, % at 8.92 µM; Q8VD66; 370,000 compounds, 0.54% hits; AID 720543;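 active = inhibition exceeding the mean over every tested compound plus 3 SD, cut at about 30% in these data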;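 also: 0% = plate median of compound wells and 100% = S159A mutant with DMSO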
Target sequence (Q8VD66 whole entry, looked up, the tested form may be a part): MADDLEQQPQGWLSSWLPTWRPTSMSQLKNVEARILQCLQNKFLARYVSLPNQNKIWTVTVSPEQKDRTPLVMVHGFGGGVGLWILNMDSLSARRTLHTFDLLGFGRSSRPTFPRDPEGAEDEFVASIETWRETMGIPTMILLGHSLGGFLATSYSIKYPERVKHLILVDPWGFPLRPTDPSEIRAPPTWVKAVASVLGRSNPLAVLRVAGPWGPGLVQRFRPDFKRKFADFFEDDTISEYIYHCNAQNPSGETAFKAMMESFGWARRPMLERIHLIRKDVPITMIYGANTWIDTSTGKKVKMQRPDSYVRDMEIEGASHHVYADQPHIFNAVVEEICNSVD
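Test system: mABHD4 protein; Read-out basis: % inhibition; Incubation: 45 min + 60 min at 25 °C; Repeats: single replicate; Technique: fluorescence polarization with parallel and perpendicular emission, 525/598 nm; Compound: 8.92 µM, single dose; Benchmarks: full inhibition S159A mutant plus DMSO, zero as sample-well median.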
SIAE inh – inhibitors of human sialic acid acetylesterase SIAE | Q9HAT2 | SIAE FP-Rh probe binding, fluorescence polarization | AID 1053197 | inhibition, % at 9.66 µM | 370,000 compounds, 0.69% hits;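 active = inhibition above a cutoff: mean of compounds within the control limits plus 3 SD of those, cut at about 17% in these data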;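 also: 0% = plate median of compound wells and 100% = probe without SIAE protein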
PRMT1 inh conf – confirmation of human PRMT1 inhibitors. inhibition, % at 2.79 µM. shares compounds with PRMT1 inh. recombinant His-PRMT1, activity-based probe fluorescence polarization. 3,300 compounds, 42% hits;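 active = mean inhibition across replicates above the hit cutoff derived for the earlier primary screen, cut at about 22% in these data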
Numbers without * were called inactive; x = not tested or not shown. Hits are enriched below; roughly 3.3% of the tested compounds scored in any of these assays.

SMILES	PRMT1 inh	TCR-CD3 inh	rCAG binder	ABHD4 inh	SIAE inh	PRMT1 inh conf
O=C(CN1C2=NCCN2c2ccccc21)c1ccc(Br)cc1	-1	5	7	2	-6	x
CC1Cc2cc(S(=O)(=O)N3CCN(c4ccccc4F)CC3)ccc2N1C(=O)C1CC1 (stereo unspecified)	-1	-8	1	6	-4	x
Cc1oc(-c2ccc3c(c2)OCCO3)cc1C(=O)O	42*	-8	11	-7	-2	6
COC(=O)[C@]12C[C@H](CC(=O)NCc3cccs3)C(=O)N(Cc3ccc4c(c3)OCO4)C1=C[C@H](C(C)C)O[C@@H]2C1CC1	-2	x	5	-4	-6	x
Oc1ccc(N=Nc2ccccc2)o1	35*	0	5	2	-2	49*
O=C(CN1C(=O)S/C(=C/c2cccs2)C1=O)N1CCCC1	7	2	2	-15	10	x
COc1ccc(CN=Cc2c(C(=O)O)[nH]c3ccccc23)cc1	3	-6	4	2	-5	x
COC(=O)c1ccc(Cn2ccc3ccc(-c4ccc5ccn(C(=O)c6cccc(OC)c6)c5c4)cc32)cc1	-6	x	8	-2	-6	x
Nc1nnc(CC(=O)N/N=C/c2cccc([N+](=O)[O-])c2)s1	4	12	5	6	-2	x
Cc1nc(N2N=C(c3ccc(Cl)cc3)CC2c2ccco2)sc1C(=O)N(C)C (stereo unspecified)	2	-12	6	8	0	x
CCC[C@H]1[C@@H](OC(=O)NCc2ccccc2Cl)CC[C@@]23CCCN2C(=O)CCC[C@@H]13	-3	x	x	4	-4	x
Cc1onc(-c2ccccc2Cl)c1C(=O)Nc1nnc(-c2ccc(F)cc2)s1	-1	-1	14	-15	-1	x
Cc1ccc(/C=c2\sc3n(c2=O)CN(c2cccc(Br)c2)CN=3)o1	34*	3	1	19	2	4
COC(=O)[C@H](Cc1ccccc1)N(Cc1cn(Cc2ccccc2)nn1)S(=O)(=O)c1ccccc1Br	2	x	7	-9	-7	x
Nc1cccn2c(-c3ccc(Cl)c(Cl)c3)cnc12	32*	-5	8	8	1	-3
Cc1cc(N/N=C/c2ccc(O)cc2O)nc(N2CCOCC2)n1	1	1	-1	2	10	x
O=C(Nc1ccc(Cl)cc1Cl)O[C@@H]1CC[C@@]23CCCN2C(=O)CCC[C@H]3C1	2	x	x	1	-3	x
CCc1ccc(N2C(=O)CC(N3CCC(C(=O)OC)CC3)C2=O)cc1 (stereo unspecified)	44*	-7	-8	1	0	-3
CC(C)(C)c1ccc(-c2nnc3n2N=C(c2ccc(Cl)cc2)CS3)cc1	5	x	3	1	2	x
C/C=C\C=C/C(=O)Nc1cccc(C2=NOC3(C2)C[C@H](C(N)=O)N(C(=O)Cc2ccc([N+](=O)[O-])cc2)C3)c1 (stereo partly specified)	42*	2	9	-5	-20	52*
COc1ccc(N2C(=O)CC(Sc3nnc(-c4ccccc4)o3)C2=O)cc1 (stereo unspecified)	63*	-6	5	0	-14	39*
CC(=O)N1CCN(c2cc(C)nc3nc(C)nn23)CC1	-3	x	5	4	6	x
COc1cccc(/C=C2\SC(=S)N(NC(=O)c3ccncc3)C2=O)c1	37*	0	16	-7	-2	13
CCOC(=O)c1c(-c2ccc(C)o2)csc1NC(=S)NC(=O)N(C)C	80*	-5	20	2	4	12
O=C(Cn1sc2ccccc2c1=O)Nc1ccc(Br)cc1	93*	-2	6	12	1	81*
SMILES	PRMT1 inh	TCR-CD3 inh	rCAG binder	ABHD4 inh	SIAE inh	PRMT1 inh conf
CCCC(=O)OCCNc1cc(Sc2nc3ccccc3[nH]2)c2nonc2c1[N+](=O)[O-]	67*	0	16	17	10	73*
O=C(COC(=O)CNC(=O)c1ccco1)Nc1ncc(Cl)cc1Cl	35*	8	10	3	-6	16
CC1(C)CC2CC(C)(CN2S(=O)(=O)c2ccc(C(=O)Nc3ccc(Cl)c(S(=O)(=O)N4CCOCC4)c3)cc2)C1 (stereo unspecified)	-3	3	4	-11	-44	x
C=CC[C@@H]1NN2C(=O)[C@@H](CCCC)[C@@H]3c4ccccc4C=NN3[C@@H]2c2ccccc21	-3	x	-1	0	-3	x
O=C(CNC(=O)c1ccco1)OCC(=O)c1ccc([N+](=O)[O-])cc1	47*	-3	3	7	3	42*
COc1ccc(N2C(=O)CC(N3CCC(c4nc5ccccc5[nH]4)CC3)C2=O)cc1 (stereo unspecified)	54*	-4	1	5	-5	-5
O=c1oc2c(O)cccc2cc1-c1nc2ccccc2[nH]1	60*	6	-251	1	16	50*
C=CCc1c(C)[nH]c(=S)c(C#N)c1C	32*	6	6	6	-7	53*
CC(=O)NC1=NC(=O)/C(=C/c2cn(C(C)=O)nc2-c2ccccc2)S1	31*	-2	6	-21	-8	27*
COC(=O)c1c(N)sc(C(=O)NCCc2ccccc2)c1C	26*	1	-1	1	3	30*
C/C(=N\Nc1ccc(Cl)c(C(=O)O)c1)c1cc2ccccc2o1	6	-5	22	13	-6	x
CNC(=O)C[C@@H]1CC[C@@H]2[C@H](COc3ccc(NC(=O)c4cccc(F)c4)cc3C(=O)N2C)O1	3	x	1	5	4	x
O=C(Nc1ccc(N2CCCCC2)c(Cl)c1)c1ccc(N2CCOCC2)c([N+](=O)[O-])c1	2	-6	2	-1	13	x
CCC(=O)Nc1ncc2c(n1)CC(c1ccco1)CC2=O (stereo unspecified)	41*	9	4	2	5	8
CC(C)CN(C(=O)CSc1nc(-c2ccccc2)cn1N)c1c(N)n(Cc2ccccc2)c(=O)[nH]c1=O	26*	2	4	2	10	10
CCOc1ccccc1N1CSC2=C(C#N)C(c3c(OC)ccc4ccccc34)CC(=O)N2C1 (stereo unspecified)	49*	-5	25	26	3	70*
CN1Cc2nnn(Cc3ccccc3)c2-c2cc(N3CCCC3)ccc2S1(=O)=O	-5	x	7	-3	-2	x
CCOC(=O)c1c(-c2ccc(C)o2)csc1NC(=O)CSc1ncn[nH]1	33*	1	13	-9	-6	14
S=C1NC2=C(CCC/C2=C\c2ccccc2)C(c2ccccc2)N1 (stereo unspecified)	43*	-1	8	11	6	32*
COC(=O)C1=C(C)NC(C)=C(C(=O)OCC(C)C)C1c1ccccc1[N+](=O)[O-] (stereo unspecified)	25*	3	0	18	6	18
COc1ccccc1-c1ccc(/C=C2\C=CC(=O)O2)o1	44*	-1	20	12	0	3
